Only a selection was taken, and hits are over-represented in it overall.
INS promoter act: TRM-6 insulin promoter activation | TRM-6 cells (human fetal islet line), insulin promoter eGFP reporter, imaging; plate-scaled: unstimulated 0, stimulated control 100 | activation, % at 2 µM | 130,000 compounds, 0.81% hits | AID 1296;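 active = activation at 2 µM above a set limit, confirmed on inspection of the cell images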;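 also: share of cells whose green reporter signal exceeds an intensity cutoff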
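Test system: TRM-6 insulin promoter–eGFP reporter cells / Quantity: 1,000 cells per well / Reagent: tamoxifen inducer, 0.75 µM, in seeding medium / Compound dosing: 2 µM final, single concentration / Schedule: overnight tamoxifen, then two-day compound incubation at 37 °C / Measured by: automated fluorescence imaging of paraformaldehyde-fixed, Hoechst-counterstained cells, green channel / Read-out: percent activation from GFP-positive cell fraction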
An asterisk follows results filed as active.

SMILES | INS promoter act
CSc1ccccc1C(=O)C1CCCN(C(=O)CCc2cccnc2)C1 (centres undefined) | 0
CNS(=O)(=O)c1ccc(OC)c(-c2nnc3c4ccccc4c(C)nn23)c1 | -7
Cc1oc2ccc(NS(=O)(=O)c3ccccc3)cc2c1C(=O)Nc1ccccc1 | -3
CCC(=O)Oc1ccc(C(=O)Nc2ccc3c(c2)C(=O)N(C2CCCCC2)C3=O)cc1 | 7
CCCc1ccc(C(C)NC(=O)c2cnccn2)cc1 (centres undefined) | 9
Cc1nc(C#N)c(N/N=C/c2cccc(Cl)c2)o1 | 300*
CCOC(=O)CC1C(=O)NCCN1C(=O)c1sc2ccccc2c1Cl (centres undefined) | 6
COc1ccc(C2Nc3ccccc3C(=O)N2Cc2ccco2)cc1COc1ccc(NC(C)=O)cc1 (centres undefined) | 9
Clc1ccc2oc(-c3ccccc3)cc(=NCCCN3CCOCC3)c2c1 | 321*
O=C(NC(=S)Nc1nc2ccccc2s1)c1cccs1 | -7
COc1ccc(-c2cc(C(F)F)n3ncc(C(=O)N4CCc5ccccc5C4)c3n2)cc1 | 393*
COc1ccc(CNC(=O)C(c2ccco2)N(Cc2cccs2)C(=O)Cc2cccs2)cc1 (centres undefined) | 80*
Cn1ncc2c(=O)n(CC(=O)NC34CC5CC(CC(C5)C3)C4)cnc21 | -5
C/C(=N\OCC(=O)N/N=C/c1ccccc1)c1cccs1 | -9
CCN(CC)CCn1c(N)cc(=O)[nH]c1=O | 0
CSc1nc(Oc2ccc(C)cc2)cc(C(F)(F)F)n1 | -7
C/C(=N\NC(=O)CSCc1ccc([N+](=O)[O-])cc1)c1ccccc1O | -8
CCCn1nnc(NC(=S)NC(=O)CC)n1 | 6
CCn1ccnc1C(O)c1ccccc1OC (centres undefined) | -10
NC(=O)[C@@H]1CCCNc2c(I)cc([N+](=O)[O-])cc2C(=O)N[C@@H](CCC(=O)O)C(=O)N[C@@H](CO)C(=O)N1 | 123
CCCS(=O)(=O)c1c(S(=O)(=O)CCC)c2c(C)cccn2c1C(N)=O | -86
COc1ccc(CN2CC(C(=O)NCCC3=CCCCC3)CC2=O)cc1 (centres undefined) | 3
OCCN1CCN(c2cc(-c3ccccc3)c3ccccc3n2)CC1 | 5
CCOC(=O)C(=O)c1c(-c2ccccc2)nc2ccccn12 | 450*
COc1ccc(C2SCCN2C(=S)Nc2cccc(C(F)(F)F)c2)cc1 (centres undefined) | 122
SMILES | INS promoter act
O=C(Nc1ncc(Cc2ccc(SC(F)F)cc2)s1)c1ccc(OC(F)F)cc1 | 157
COc1ccc(CNC(=O)COC(=O)CCc2c[nH]c3ccccc23)cc1 | 0
O=C(c1ccco1)N(CCC(c1ccccc1)c1ccco1)Cc1ccccc1 (centres undefined) | 7
COc1cccc(NC(=O)C2C3C=CC4(O3)C2C(=O)N(C(C)C)C4C(=O)NC2CCCCC2C)c1 (centres undefined) | -29
N#CC1=C(N)C(C#N)(C#N)[C@H](c2ccoc2)[C@H]2CN(Cc3ccccc3)CC=C12 | 212*
O=C(CN1C(=O)S/C(=C/C=C/c2ccccc2)C1=O)Nc1ccc(C(=O)O)cc1 | 550*
Cc1ccccc1NC(=O)c1cccc2nc3ccccc3nc12 | 233*
Nc1c(C(=O)NCc2ccccc2)sc2nc(N3CCOCC3)c3c(c12)CCCC3 | 8
Cc1nc(SCC(O)CO)c([N+](=O)[O-])[nH]1 (centres undefined) | 293
COc1ccc(C2(C(=O)Nc3ccc(C(=O)O)cc3)CCOCC2)cc1 | -95
CCOC(=O)c1nn(-c2ccccc2)c2nc(-c3ccc(OC)cc3)c(C#N)c(=O)n12 | 7
CN(C)c1ccc(/C=C/C=N/Nc2nc(N3CCOCC3)nc(N3CCOCC3)n2)cc1 | 8
Cc1ccccc1C(=O)NC(=S)Nc1ccccc1N1CCCC1 | -3
Cc1cccnc1NC(=O)COc1ccc2oc3c(c2c1)CCCC3 | 433*
COCCn1c(SCc2ccccc2F)nc2ccccc2c1=O | -9
COc1ccc(C/C(N)=N/OC(C)=O)cc1OC | 8
COc1ccccc1/C=C/C(=O)N1CCC(c2ccccc2)C1 (centres undefined) | 3
O=C(c1cc2cc(Cl)ccc2oc1=O)N1CCCC1 | 294
CCOC(=O)C(=O)NC(C)CCc1ccccc1 (centres undefined) | -7
CCC(C)(C)NC(=O)C(c1cccn1C)N(C(=O)Cn1nnc2ccccc21)c1ccc(OC)cc1OC (centres undefined) | 170
CCOC(=O)N1CCN=C1SCc1ccc(C(F)(F)F)cc1 | -3
O=C(CCCn1c(=O)[nH]c2cc(Cl)ccc2c1=O)NCCCN1CCCC1 | -8
CSc1nsc(NC(=O)Cc2ccccc2)n1 | 103*
Cc1cc(C)c2nc(N3CCC(C(=O)NCCCN4CCCCC4)CC3)sc2c1 | 513*
CCOC(=O)c1sc2nc(N3CCOCC3)c3c(c2c1N)CCN(C)C3 | 500*
SMILES | INS promoter act
O=C(CNC(=O)c1ccc(S(=O)(=O)N2CCCC2)cc1)N/N=C/c1c(Cl)cccc1Cl | 119
CCNC(=O)c1ccc(N(C)S(=O)(=O)c2cccs2)cc1 | 0
CCOC(=O)Cc1csc(/N=C/c2c(O)n(-c3ccc(C)c(C)c3)c(=O)c3ccccc23)n1 | 6
CC(OC(=O)C1=COCCO1)C(=O)Nc1ccccc1C#N (centres undefined) | 5
CC1Cc2ccccc2N1C(=O)c1cc2sccc2n1Cc1ccc(F)cc1 (centres undefined) | 57
CC(=O)Nc1ccnc(-c2cccnc2)n1 | 187*
Cc1nc2ccccn2c1C(=O)NCC(C)C | 0
COc1ccc(NC2=C(C(C)=O)C(c3ccc(OC)cc3)C(C(C)=O)C(C)(O)C2)cc1 (centres undefined) | 317*
Cc1cc(-c2ccccc2)nn1-c1nc2c(c(=O)[nH]c(=O)n2C)n1C | -9
CCc1nc2sc(C)c(C)c2c(=O)n1CCO | 8
COc1ccc(Cl)cc1NC(=O)c1ccccc1C | -3
CCn1c(SC/C=C/c2ccccc2)nnc1-c1cccs1 | 191
CCN(CCCNC(=O)C1CCC(=O)N1Cc1ccccc1Cl)c1cccc(C)c1 (centres undefined) | 92*
COCCn1c(C)cc(C(=O)CSc2nnc3scc(-c4ccc(Cl)cc4)n23)c1C | 3
Cc1cc(NC(=O)c2ccc3c(c2)C(=O)N(C)C3=O)no1 | -7
Cc1ccc(/C=C/C(=O)Nc2ccc(S(=O)(=O)Nc3ncccn3)cc2)cc1 | -7
O=C(Nc1ccccc1C(=O)Nc1ccc2c(c1)OCO2)c1cccs1 | 3
CCCCCC(=O)N1CCCC(c2nc(-c3ccc(OC)cc3)no2)C1 (centres undefined) | 77*
COc1ccc(NC(=O)C(CCS(C)(=O)=O)N2C(=O)c3ccccc3C2=O)cc1 (centres undefined) | -4
Cc1c(Cl)cccc1NC(=O)CSc1nnc(CCNC(=O)OC(C)(C)C)o1 | 6
O=C(CSc1ncccn1)NC(=O)c1ccccc1 | 7
COc1ccccc1N1CCN(C(CNC(=O)c2ccc3c(c2)OCO3)c2cccnc2)CC1 (centres undefined) | 0
CCCCOc1ccccc1C1C(C(N)=O)=C(C)Nc2nnnn21 (centres undefined) | 493*
O=C(Nc1ccncc1)c1cccs1 | -10
NS(=O)(=O)c1ccc(CCNC(=O)CN2CCCCCC2)cc1 | 7
SMILES | INS promoter act
COc1ccc(NC2CC(=O)N(CCc3ccccc3)C2=O)cc1 (centres undefined) | 128
COc1ccc(NS(=O)(=O)c2ccc(NC(=O)c3cnn4c(C(F)F)cc(-c5ccc(C)cc5)nc34)cc2)cc1 | 3
CCOC(=O)c1cc2sccc2n1Cc1ccccc1 | 0
CCN(CC(=O)NC(=O)NC1CCCCC1)Cc1nc2ccccc2c(=O)[nH]1 | 3
Cc1cnc(NC(=O)Cc2cccs2)s1 | -75
Cc1ccc(/C=C/C(=O)NCc2ccccn2)o1 | -66
Cc1cccc(C)c1NC(=O)CN(C)C(=O)C(c1ccccc1)c1ccccc1 | 7

From PubChem BioAssay
